Measurements published in ChEMBL document CHEMBL4387722.

What was measured:
[1] = Selectivity ratio of IC50 for inhibition of human HSP60 expressed in Escherichia coli Rosetta 2(DE3)/human HSP10 expressed in Rosetta 2(DE3) pLysS cells to IC50 for inhibition of Escherichia coli GroEL expressed in Escherichia coli DH5alpha/Escherichia coli GroES expressed in Escherichia coli BL21 (DE3)
How it was run: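 Ratio of IC50s from two analogous chaperonin-mediated refolding assays: human HSP60/10 and E. coli GroEL/ES each refold denatured malate dehydrogenase (dMDH). Refolding is followed through the recovered MDH enzymatic activity in a coupled read-out. IC50s come from dose-response testing. GroEL subunits are at 700 nM in the GroEL/ES assay.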

[2] = Selectivity index, ratio of IC50 for human PTPN1 to IC50 for Mycobacterium tuberculosis PtpB
[3] = test system: Mycobacterium tuberculosis; assay: Antitubercular activity against Mycobacterium tuberculosis H37Rv after 5 days; assay type: functional, organism-based; conditions: 120 h
[4] = biological target: T1, Tyrosine-protein phosphatase non-receptor type 1 (Homo sapiens, UniProt P18031); assay: Inhibition of human PTPN1 expressed in Escherichia coli Rosetta 2 (DE3) using pNPP as substrate after 45 mins by spectrophotometric method
T1 sequence (P18031 whole entry): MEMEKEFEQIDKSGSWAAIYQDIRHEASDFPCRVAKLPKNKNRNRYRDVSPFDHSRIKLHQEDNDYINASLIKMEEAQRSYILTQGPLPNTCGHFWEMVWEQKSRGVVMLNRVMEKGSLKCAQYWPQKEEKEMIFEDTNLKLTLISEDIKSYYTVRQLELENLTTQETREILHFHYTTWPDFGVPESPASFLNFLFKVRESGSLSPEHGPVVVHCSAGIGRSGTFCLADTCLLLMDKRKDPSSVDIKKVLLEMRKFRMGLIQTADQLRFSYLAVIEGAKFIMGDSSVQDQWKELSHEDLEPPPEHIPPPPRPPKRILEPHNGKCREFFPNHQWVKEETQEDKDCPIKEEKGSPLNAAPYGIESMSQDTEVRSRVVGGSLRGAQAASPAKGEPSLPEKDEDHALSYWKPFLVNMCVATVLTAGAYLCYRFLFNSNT

[5] = test system: Mycobacterium tuberculosis; assay: Antitubercular activity against Mycobacterium tuberculosis H37Rv after 5 days at 200 uM relative to control; assay type: functional; conditions: 120 h
How it was run: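 M. tuberculosis grown in liquid culture with compound at a fixed 200 μM for 5 days. Growth inhibition expressed as percent of control.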

[6] = biological target: T2, Tyrosine-protein phosphatase non-receptor type 5 (Homo sapiens, UniProt P54829); assay: Inhibition of human PTPN5 expressed in Escherichia coli Rosetta 2 (DE3) using pNPP as substrate after 45 mins by spectrophotometric method
T2 sequence (P54829 whole entry): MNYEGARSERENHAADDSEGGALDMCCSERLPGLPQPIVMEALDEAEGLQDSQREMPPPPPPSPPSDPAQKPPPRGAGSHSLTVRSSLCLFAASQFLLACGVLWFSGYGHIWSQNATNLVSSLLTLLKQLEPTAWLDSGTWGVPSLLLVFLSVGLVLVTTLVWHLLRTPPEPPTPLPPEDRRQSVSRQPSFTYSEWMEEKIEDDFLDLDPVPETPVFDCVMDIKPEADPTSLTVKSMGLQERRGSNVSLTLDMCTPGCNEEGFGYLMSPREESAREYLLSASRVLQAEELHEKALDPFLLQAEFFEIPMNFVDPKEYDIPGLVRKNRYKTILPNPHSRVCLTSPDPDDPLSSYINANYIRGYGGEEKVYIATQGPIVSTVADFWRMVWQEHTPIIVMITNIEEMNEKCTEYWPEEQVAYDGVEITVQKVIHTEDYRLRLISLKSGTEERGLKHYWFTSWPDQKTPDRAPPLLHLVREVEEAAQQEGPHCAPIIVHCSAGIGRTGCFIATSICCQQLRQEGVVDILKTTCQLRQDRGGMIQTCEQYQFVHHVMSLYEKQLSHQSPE

[7] = biological target: T3, Tyrosine-protein phosphatase non-receptor type 2 (Homo sapiens, UniProt P17706); assay: Inhibition of human PTPN2 expressed in Escherichia coli Rosetta 2 (DE3) using pNPP as substrate after 45 mins by spectrophotometric method
T3 sequence (P17706 whole entry): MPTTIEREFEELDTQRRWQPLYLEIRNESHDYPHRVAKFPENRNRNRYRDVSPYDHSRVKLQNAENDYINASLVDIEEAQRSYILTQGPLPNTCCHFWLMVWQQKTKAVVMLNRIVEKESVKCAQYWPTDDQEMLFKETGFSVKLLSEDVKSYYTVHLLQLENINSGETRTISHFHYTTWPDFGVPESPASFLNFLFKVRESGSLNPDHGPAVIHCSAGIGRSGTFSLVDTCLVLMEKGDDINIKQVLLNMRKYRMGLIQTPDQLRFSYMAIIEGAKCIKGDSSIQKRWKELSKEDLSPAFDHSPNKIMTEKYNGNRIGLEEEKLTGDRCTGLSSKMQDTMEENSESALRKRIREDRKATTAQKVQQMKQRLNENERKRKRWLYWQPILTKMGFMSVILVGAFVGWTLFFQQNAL

HSP60/HSP10 = HSP60/HSP10 (Homo sapiens, UniProt P10809); assay: Inhibition of human HSP60 expressed in Escherichia coli Rosetta 2(DE3)/human HSP10 expressed in Escherichia coli Rosetta 2(DE3) pLysS cells assessed as reduction in HSP60/HSP10-mediated denatured pig heart mitochondrial MDH refolding by measuring MDH enzyme activity using sodium mesoxalate as substrate after 40 to 60 mins by spectrometric analysis
HSP60/HSP10, sequence (P10809 whole entry): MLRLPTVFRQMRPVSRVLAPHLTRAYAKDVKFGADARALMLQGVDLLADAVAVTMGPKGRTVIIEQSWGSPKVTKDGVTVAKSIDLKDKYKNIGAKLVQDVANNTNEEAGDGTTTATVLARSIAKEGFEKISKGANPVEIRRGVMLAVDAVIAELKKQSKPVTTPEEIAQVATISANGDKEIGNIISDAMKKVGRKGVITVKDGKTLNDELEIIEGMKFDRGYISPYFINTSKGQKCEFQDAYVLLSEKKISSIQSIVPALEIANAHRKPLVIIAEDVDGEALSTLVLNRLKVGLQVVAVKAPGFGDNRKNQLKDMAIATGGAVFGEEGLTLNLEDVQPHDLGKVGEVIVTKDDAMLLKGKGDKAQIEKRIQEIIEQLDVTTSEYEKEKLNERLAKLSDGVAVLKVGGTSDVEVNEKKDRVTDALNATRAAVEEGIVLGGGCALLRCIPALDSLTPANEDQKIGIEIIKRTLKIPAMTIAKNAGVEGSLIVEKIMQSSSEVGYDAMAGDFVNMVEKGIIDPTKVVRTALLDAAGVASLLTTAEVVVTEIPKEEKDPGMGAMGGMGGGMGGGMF
HSP60/HSP10, sequence (P61604 whole entry, further chain): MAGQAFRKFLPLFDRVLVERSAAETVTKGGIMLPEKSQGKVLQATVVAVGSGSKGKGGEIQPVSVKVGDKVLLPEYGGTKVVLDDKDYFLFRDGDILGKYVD

[8] = biological target: T4, Phosphotyrosine protein phosphatase (Mycobacterium tuberculosis, UniProt A0A045ISB3); assay: Inhibition of Mycobacterium tuberculosis His-tagged PtpB expressed in Escherichia coli Rosetta 2 (DE3) using pNPP as substrate after 30 mins by spectrophotometric method
T4 sequence (A0A045ISB3 whole entry): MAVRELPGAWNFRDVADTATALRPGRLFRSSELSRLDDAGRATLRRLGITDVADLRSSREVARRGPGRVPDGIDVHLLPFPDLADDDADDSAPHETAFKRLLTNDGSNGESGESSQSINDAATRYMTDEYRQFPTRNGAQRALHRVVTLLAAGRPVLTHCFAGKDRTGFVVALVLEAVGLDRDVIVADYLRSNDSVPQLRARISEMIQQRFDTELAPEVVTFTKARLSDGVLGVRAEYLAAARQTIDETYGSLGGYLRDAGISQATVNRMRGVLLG

E. coli GroEL/ES = E. coli GroEL/ES (Escherichia coli, UniProt P0A6F5); assay: Inhibition of Escherichia coli GroEL expressed in Escherichia coliDH5alpha/Escherichia coli GroES expressed in Escherichia coli BL21 (DE3) assessed as reduction in GroEL/GroES-mediated denatured pig heart mitochondrial MDH refolding by measuring MDH enzyme activity using sodium mesoxalate as substrate after 20 to 40 mins by spectrometric analysis
E. coli GroEL/ES, sequence (P0A6F5 whole entry, looked up): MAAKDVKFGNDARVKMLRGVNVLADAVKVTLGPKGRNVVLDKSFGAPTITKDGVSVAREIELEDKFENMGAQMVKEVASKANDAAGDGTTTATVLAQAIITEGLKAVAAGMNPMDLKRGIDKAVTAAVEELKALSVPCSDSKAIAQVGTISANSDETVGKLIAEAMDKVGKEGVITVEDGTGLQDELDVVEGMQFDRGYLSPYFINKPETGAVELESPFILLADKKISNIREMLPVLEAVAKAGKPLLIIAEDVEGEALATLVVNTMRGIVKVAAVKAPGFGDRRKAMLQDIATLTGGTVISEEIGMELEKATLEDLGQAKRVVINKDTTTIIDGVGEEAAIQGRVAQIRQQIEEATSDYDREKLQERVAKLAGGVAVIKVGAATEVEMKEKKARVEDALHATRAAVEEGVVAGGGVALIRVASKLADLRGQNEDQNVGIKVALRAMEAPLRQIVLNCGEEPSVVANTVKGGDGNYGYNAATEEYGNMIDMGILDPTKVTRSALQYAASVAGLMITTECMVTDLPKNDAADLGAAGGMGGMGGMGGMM

Compound: O=S(=O)(Nc1ccc2oc(-c3ccc(NS(=O)(=O)c4cccc5nonc45)cc3)nc2c1)c1ccc(Cl)s1
- Ratio IC50 [1]: 1.4
- Ratio IC50 [2]: 2.5
- EC50 [3]: 58 µM
- IC50 [4]: 15 µM
- inhibition at 200 µM [5]: 46%
- IC50 [6]: 24 µM
- IC50 [7]: 28 µM
- IC50 (HSP60/HSP10): 13 µM
- IC50 [8]: 5.9 µM
- IC50 (E. coli GroEL/ES): 9.3 µM
